Converted amounts (≈) assume the structure as drawn.
Experiments:
Cryptococcus neoformans = test: Minimum inhibitory concentration against Cryptococcus neoformans after 48 hours; assay type: functional
In short: (§1)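 Antifungal susceptibility read visually; MIC taken as lowest drug concentration giving 90–100% inhibition of visible growth relative to drug-free controls, read over 48 h, or after 24 h where footnoted. Organisms: C. parapsilosis, C. albicans, Cryptococcus neoformans, C. glabrata, Aspergillus fumigatus, Aspergillus flavus.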

Candida parapsilosis = test: Minimum inhibitory concentration (MIC) to Candida parapsilosis after 48 hr; assay type: functional; in short: as §1
Aspergillus fumigatus = test: Minimum inhibitory concentration (MIC) to Aspergillus fumigatus after 48 hr; assay type: functional; in short: as §1
Nakaseomyces glabratus = test: Minimum inhibitory concentration (MIC) to Candida glabrata after 48 hours; assay type: functional; in short: as §1
Aspergillus flavus = test: Minimum inhibitory concentration (MIC) against Aspergillus flavus after 24 hours; assay type: functional; in short: as §1
Candida albicans = test: Minimum inhibitory concentration (MIC) to Candida albicans after 48 hr; assay type: functional; in short: as §1
[1] = Total body clearance was determined; assay type: ADME, organism-based; conditions: in vivo
In short: (§2)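 Mice dosed iv at 5 mg/kg or orally at 20 mg/kg, n = 3; drug concentrations measured in plasma/serum over time to derive half-life, Cmax, total body clearance, steady-state volume and oral bioavailability.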

[2] = Volume of steady state concentration was determined; assay type: ADME, organism-based; conditions: in vivo; read-out: Vss; in short: as §2
[3] = Half life period was measured upon intravenous administration (5 mg/kg); assay type: ADME, organism-based; conditions: in vivo; in short: as §2
[4] = Half life period was measured upon oral administration (20 mg/kg); assay type: ADME, organism-based; conditions: in vivo; in short: as §2
[5] = Oral bioavailability; assay type: ADME, organism-based; conditions: eutheria, in vivo; in short: as §2
[6] = Maximum plasma concentration was determined; assay type: ADME, organism-based; in short: as §2
[7] = Lodderomyces parapsilosis, 48 h, read-out: MIC
[8] = Aspergillus fumigatus, 48 h, read-out: MIC
[9] = Nakaseomyces glabratus, 48 h, read-out: MIC
[10] = Aspergillus flavus, 24 h, read-out: MIC

| SMILES | MIC (Cryptococcus neoformans) | MIC (Candida parapsilosis; [7]) | MIC (Aspergillus fumigatus; [8]) | MIC (Nakaseomyces glabratus; [9]) | MIC (Aspergillus flavus; [10]) | MIC (Candida albicans) | clearance [1] | MIC (Candida parapsilosis) | MIC (Aspergillus fumigatus) | Vd [2] | MIC (Nakaseomyces glabratus) | MIC (Aspergillus flavus) | half-life [3] | half-life [4] | bioavailability [5] | Cmax [6] |
| --- | --- | --- | --- | --- | --- | --- | --- | --- | --- | --- | --- | --- | --- | --- | --- | --- |
| CC(C)C1=CC2CC3(C=O)[C@@H]4CC[C@@H](C)[C@H]4CC2(CO[C@H]2CN(C4C=CCCC4)[C@H](C)CO2)[C@]13C(=O)O (stereo not given in full) | > 128 µg/mL | > 128 µg/mL | > 128 µg/mL | 8 µg/mL (≈ 15.6 µM) | > 128 µg/mL | 2 µg/mL (≈ 3.91 µM) | – | – | – | – | – | – | – | – | – | – |
| C=CCN1C[C@H](OCC23C[C@@H]4[C@H](C)CC[C@H]4C4(C=O)CC2C=C(C(C)C)[C@@]34C(=O)O)OC[C@H]1C | 128 µg/mL (≈ 271 µM) | 64 µg/mL (≈ 136 µM) | > 128 µg/mL | 0.25 µg/mL (≈ 0.53 µM) | > 128 µg/mL | 0.125 µg/mL (≈ 0.265 µM) | – | – | – | – | – | – | – | – | – | – |
| CC(C)C1=CC2CC3(C=O)[C@@H]4CC[C@@H](C)[C@H]4CC2(CO[C@H]2CN(CC=C(F)F)[C@H](C)CO2)[C@]13C(=O)O | 64 µg/mL (≈ 126 µM) | 64 µg/mL (≈ 126 µM) | > 128 µg/mL | 1 µg/mL (≈ 1.97 µM) | > 128 µg/mL | 0.125 µg/mL (≈ 0.246 µM) | – | – | – | – | – | – | – | – | – | – |
| C=C(Cl)CN1C[C@H](OCC23C[C@@H]4[C@H](C)CC[C@H]4C4(C=O)CC2C=C(C(C)C)[C@@]34C(=O)O)OC[C@H]1C(F)(F)F | > 128 µg/mL | > 128 µg/mL | > 128 µg/mL | 1 µg/mL (≈ 1.79 µM) | > 128 µg/mL | < 0.06 µg/mL | – | – | – | – | – | – | – | – | – | – |
| CC(C)C1=CC2CC3(C=O)[C@@H]4CC[C@@H](C)[C@H]4CC2(CO[C@H]2CN[C@H](C)CO2)[C@]13C(=O)O | > 128 µg/mL | > 128 µg/mL | > 128 µg/mL | 64 µg/mL (≈ 148 µM) | > 128 µg/mL | 8 µg/mL (≈ 18.5 µM) | – | – | – | – | – | – | – | – | – | – |
| CC(C)C1=CC2CC3(C=O)[C@@H]4CC[C@@H](C)[C@H]4CC2(CO[C@H]2CN(S(=O)(=O)C4CC4)[C@H](C)CO2)[C@]13C(=O)O | > 128 µg/mL | > 128 µg/mL | > 128 µg/mL | 128 µg/mL (≈ 239 µM) | > 128 µg/mL | 32 µg/mL (≈ 59.7 µM) | – | – | – | – | – | – | – | – | – | – |
| CC(C)C1=CC2CC3(C=O)[C@@H]4CC[C@@H](C)[C@H]4CC2(CO[C@H]2CN(C/C=C\Br)[C@H](C)CO2)[C@]13C(=O)O | > 128 µg/mL | > 128 µg/mL | > 128 µg/mL | 1 µg/mL (≈ 1.82 µM) | > 128 µg/mL | < 0.06 µg/mL | – | – | – | – | – | – | – | – | – | – |
| CC(C)C1=CC2CC3(C=O)[C@@H]4CC[C@@H](C)[C@H]4CC2(CO[C@H]2CN(C/C=C\Cl)[C@H](C)CO2)[C@]13C(=O)O | 128 µg/mL (≈ 253 µM) | > 128 µg/mL | > 128 µg/mL | 1 µg/mL (≈ 1.98 µM) | > 128 µg/mL | 0.125 µg/mL (≈ 0.247 µM) | – | – | – | – | – | – | – | – | – | – |

These reach a lower MIC (Cryptococcus neoformans). Values come first.

| MIC (Cryptococcus neoformans) | MIC (Candida parapsilosis; [7]) | MIC (Aspergillus fumigatus; [8]) | MIC (Nakaseomyces glabratus; [9]) | MIC (Aspergillus flavus; [10]) | MIC (Candida albicans) | clearance [1] | MIC (Candida parapsilosis) | MIC (Aspergillus fumigatus) | Vd [2] | MIC (Nakaseomyces glabratus) | MIC (Aspergillus flavus) | half-life [3] | half-life [4] | bioavailability [5] | Cmax [6] | SMILES |
| --- | --- | --- | --- | --- | --- | --- | --- | --- | --- | --- | --- | --- | --- | --- | --- | --- |
| 32 µg/mL (≈ 65.6 µM) | > 128 µg/mL | > 128 µg/mL | 1 µg/mL (≈ 2.05 µM) | > 128 µg/mL | < 0.06 µg/mL | – | – | – | – | – | – | – | – | – | – | CC(C)CN1C[C@H](OCC23C[C@@H]4[C@H](C)CC[C@H]4C4(C=O)CC2C=C(C(C)C)[C@@]34C(=O)O)OC[C@H]1C |
| < 0.06 µg/mL | 1 µg/mL (≈ 1.98 µM) | 32 µg/mL (≈ 63.2 µM) | 0.125 µg/mL (≈ 0.247 µM) | 0.5 µg/mL (≈ 0.988 µM) | < 0.06 µg/mL | 95 mL/min/kg | 1 µg/mL (≈ 1.98 µM) | 32 µg/mL (≈ 63.2 µM) | 7.1 L/kg | 0.125 µg/mL (≈ 0.247 µM) | 0.5 µg/mL (≈ 0.988 µM) | 1.8 h | 2.1 h | 100% | 5950 ng/mL | C=C(Cl)CN1C[C@H](OCC23C[C@@H]4[C@H](C)CC[C@H]4C4(C=O)CC2C=C(C(C)C)[C@@]34C(=O)O)OC[C@H]1C |
| 1 µg/mL (≈ 1.92 µM) | > 128 µg/mL | > 128 µg/mL | 2 µg/mL (≈ 3.83 µM) | > 128 µg/mL | 0.125 µg/mL (≈ 0.239 µM) | – | – | – | – | – | – | – | – | – | – | C=C(Cl)CON1C[C@H](OCC23C[C@@H]4[C@H](C)CC[C@H]4C4(C=O)CC2C=C(C(C)C)[C@@]34C(=O)O)OC[C@H]1C |
| 0.5 µg/mL (≈ 0.961 µM) | 8 µg/mL (≈ 15.4 µM) | 64 µg/mL (≈ 123 µM) | 0.25 µg/mL (≈ 0.481 µM) | 1 µg/mL (≈ 1.92 µM) | < 0.06 µg/mL | – | – | – | – | – | – | – | – | – | – | C=C(Cl)CN1C[C@H](OCC23C[C@@H]4[C@H](C)CC[C@H]4C4(C=O)CC2C=C(C(C)C)[C@@]34C(=O)O)O[C@H](C)[C@H]1C |
| < 0.06 µg/mL | 2 µg/mL (≈ 3.74 µM) | 32 µg/mL (≈ 59.9 µM) | < 0.06 µg/mL | 2 µg/mL (≈ 3.74 µM) | < 0.06 µg/mL | 20 mL/min/kg | – | – | 1.6 L/kg | – | – | 1.6 h | 3.1 h | 83% | 3880 ng/mL | C=C(Cl)CN1C[C@H](OCC23C[C@@H]4[C@H](C)CC[C@H]4C4(C=O)CC2C=C(C(C)C)[C@@]34C(=O)O)OC[C@H]1C(C)C |
| 2 µg/mL (≈ 3.83 µM) | 128 µg/mL (≈ 245 µM) | > 128 µg/mL | 1 µg/mL (≈ 1.92 µM) | > 128 µg/mL | 0.5 µg/mL (≈ 0.958 µM) | – | – | – | – | – | – | – | – | – | – | C=C(Cl)CN1C[C@H](OCC23C[C@@H]4[C@H](C)CC[C@H]4C4(C=O)CC2C=C(C(C)C)[C@@]34C(=O)O)OC[C@H]1CO |

From ChEMBL document CHEMBL1136700, “Identification of a broad-spectrum azasordarin with improved pharmacokinetic properties” (Bioorg Med Chem Lett, 2003)
